# Source: PubChem (several laboratories)
# Pemphigus Ab inh: inhibitors of pemphigus antibody binding to human desmoglein-3. P32926. DSG3-coupled beads, scFv-anti-DSG3-GFP binding, flow cytometry; hits give low values. binding (percent of control), % at 10 µM. 310,000 compounds, 0.48% hits. AID 588358;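 active = binding more than 3 SD below its plate's average and above zero; inconclusive = below that plate limit but binding exactly zero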;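 also: hits lower antibody fragment binding to DSG3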
# pCIP destab: compounds decreasing mouse p/CIP protein stability | F442A p/CIP-EGFP cells, EGFP fluorescence, 16 h | 290,000 compounds, 0.01% hits | Q05BA5 | decrease of EGFP signal, % at 10 µM;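 active = EGFP signal decrease of at least 30% at 10 µM or well 3 SD below plate mean, unless failing retest; inactive = the rest, including hits failing retest or dose response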
# Hck Nef HTS: inhibitors of human Hck kinase activated by Nef; Recombinant Hck-YEEI plus Nef, Z-Lyte FRET kinase assay; inhibition, % at 20 µM; 220,000 compounds, 0.68% hits; AID 463187;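 active = Hck-Nef kinase inhibition above about 50%, limit read from the data; inactive = inhibition below that limit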
# Runt-CBFb FRET: Runt domain-CBFb interaction inhibition; Cerulean-Runt/Venus-CBFb FRET ratio 530/480, 1 h; inhibition, % at 20 µM; 220,000 compounds, 0.46% hits; AID 1496;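 active = inhibition over about 50% at 20 µM in the single-dose screen, limit read from the data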
# Target sequence (Q01196 whole entry, looked up, the tested form may be a part): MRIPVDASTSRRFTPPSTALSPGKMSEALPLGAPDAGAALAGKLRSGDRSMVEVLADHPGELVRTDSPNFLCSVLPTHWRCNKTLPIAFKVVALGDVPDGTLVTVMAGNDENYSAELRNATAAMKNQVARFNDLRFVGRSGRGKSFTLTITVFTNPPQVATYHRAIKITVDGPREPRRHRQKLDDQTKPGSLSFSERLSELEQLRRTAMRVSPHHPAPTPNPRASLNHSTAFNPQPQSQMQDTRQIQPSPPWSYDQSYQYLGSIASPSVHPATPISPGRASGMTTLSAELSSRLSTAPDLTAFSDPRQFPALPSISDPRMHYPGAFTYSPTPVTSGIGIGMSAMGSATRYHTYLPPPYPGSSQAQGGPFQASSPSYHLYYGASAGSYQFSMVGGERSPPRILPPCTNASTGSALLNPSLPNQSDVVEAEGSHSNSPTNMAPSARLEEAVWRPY
# Target sequence (Q13951 whole entry, looked up, the tested form may be a part): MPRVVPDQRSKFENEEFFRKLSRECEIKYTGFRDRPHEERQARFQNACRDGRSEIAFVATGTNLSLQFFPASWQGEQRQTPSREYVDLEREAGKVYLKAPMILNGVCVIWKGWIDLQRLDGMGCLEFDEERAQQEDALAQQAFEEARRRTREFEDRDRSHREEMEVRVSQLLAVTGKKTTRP
#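 Schedule: protein complex preformed 1 h, compound exposure 1 h, room temperature, dark; test system: Cerulean-labeled Runt domain protein; amount: 100 nM per protein; buffer or medium: Tris 50 mM pH 7.5, KCl, K2SO4, 0.01% BSA; read-out: loss of energy transfer signal; detection: FRET fluorescence; controls: 5 µM unlabeled CBFb as full-inhibition high control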
# Runt-SMMHC FRET: Runt domain-CBFb-SMMHC interaction inhibition; 220,000 compounds, 0.74% hits; Cerulean-Runt/Venus-CBFb-SMMHC FRET ratio 530/480, 1 h; inhibition, % at 20 µM;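 active = mean inhibition across duplicate retests at 20 µM reaching about 50%, limit read from the data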;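 also: inhibitors lower the FRET ratio by blocking Runt binding to CBFb-SMMHC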
# RanGTP-Impb inh: disruptors of Ran-importin-beta complex formation – biochemical, FRET, CFP-Ran, YFP-importin-beta, homogeneous, primary screen; AID 2216; inhibition, % (concentration not given with the values); cell-free CFP-Ran/YFP-importin-beta FRET ratio; 300,000 compounds, 1.1% hits;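 active = more than half of the replicate wells show a fall in the fluorescence ratio signal beyond about 16%, limit read from the data, passing the limit was not always enough; inconclusive = exactly half of the replicate wells pass the set limit; inactive = fewer than half of replicates pass the limit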
# Numbers stand for hits; 0 = inactive; ? = inconclusive; - = not tested or not shown. Compounds with a hit are over-represented: about 2.1% of the library has one in this group of screens.
SMILES,Pemphigus Ab inh,pCIP destab,Hck Nef HTS,Runt-CBFb FRET,Runt-SMMHC FRET,RanGTP-Impb inh
NNC(=O)c1ccc2[nH]c3c(c2c1)CCCC3,0,0,0,0,0,0
COc1cc(/C=N/Nc2ccccc2[N+](=O)[O-])cc(OC)c1O,0,0,0,0,0,?
CC(=O)Nc1ccc(S(=O)(=O)c2c(N)n(CCN3CCOCC3)c3nc4ccccc4nc23)cc1,0,0,0,0,0,0
S=C(Nc1ccc2nc(-c3ccccn3)c(-c3ccccn3)nc2c1)N1CCCCC1,0,0,0,-,-,-
Cc1ccc(NC(=O)c2ccc(-n3cncn3)c([N+](=O)[O-])c2)cc1,-,0,0,0,0,26
Cc1cccc2cc(C#N)c(NCc3ccccc3)nc12,0,0,0,0,0,?
O=C(c1cc2cc3ccc(Cl)cc3nc2o1)N1CCN(Cc2ccc3c(c2)OCO3)CC1,59.3,-,-,-,-,-
O=C(Nc1ccccc1)SC1CCCCC1,0,-,-,-,-,-
Cc1cccc2cc(C#N)c(NCCCNS(=O)(=O)c3ccc(Cl)cc3)nc12,0,0,0,0,74,47
O=C(CCN1C(=O)/C(=C/c2cccc(Br)c2)SC1=S)NNC(=O)c1cccnc1,83.1,0,0,0,0,0
CCOCCCn1c(=NC(C)=O)c(C#N)cc2c(=O)n3ccccc3nc21,0,0,96,0,88,123
CCC(C)n1c(NC(=O)c2ccccc2)c(C#N)c2nc3ccccc3nc21 (configuration not stated),-,0,0,0,65.7,20.7
O=C(Nc1ccc(NC(=O)c2cccs2)cc1)c1cccs1,21.8,0,-,-,-,0
COc1ccccc1Nc1ccc(N)cc1,38.9,0,0,0,0,0
C#CCN1C(=O)S/C(=C\c2ccc(-c3ccc(C(=O)O)cc3C)o2)C1=O,0,0,-,-,-,?
CCOC(=O)C1CCN(CC(=O)Nc2cc(S(=O)(=O)N3CCCCC3)ccc2Cl)CC1,0,-,-,-,-,-
CCN1CCN(c2cc(-c3ccccc3)nc3cc(-c4cccc(F)c4)nn23)CC1,0,0,0,0,0,17
C[C@@H]1CN([C@H](C)CO)C(=O)CCCn2nncc2CO[C@@H]1CN(C)S(=O)(=O)c1ccc2c(c1)OCCCO2,0,-,-,-,-,-
CCc1ccc(OCC(=O)N(Cc2cccs2)C2CCS(=O)(=O)C2)cc1 (configuration not stated),0,0,-,-,-,0
O=C(N[C@@H](Cc1ccccc1)C(=O)NCc1ccc(F)cc1)C1CCNCC1,-,0,-,-,-,0
Cc1ccc(-n2c(C)cc(/C=C3\SC(=O)NC3=O)c2C)cc1,0,0,-,-,-,0
CC1CCC(NC(=O)CCS(=O)(=O)c2ccc3c(c2)CCN3C(=O)C2CC2)CC1 (configuration not stated),0,0,-,-,-,0
COC(OC)c1ccnc(-c2ccc(OC(C)=O)cc2)n1,0,0,0,0,0,0
CCC1CCCCN1CCCNC(=O)Cn1ncn2nc(-c3ccc(OC)cc3)cc2c1=O (configuration not stated),-,0,-,-,-,0
CCCc1cc(SCC(=O)Nc2c(C)n(C)n(-c3ccccc3)c2=O)n2c(nc3ccccc32)c1C#N,-,0,0,0,0,0
SMILES,Pemphigus Ab inh,pCIP destab,Hck Nef HTS,Runt-CBFb FRET,Runt-SMMHC FRET,RanGTP-Impb inh
COc1ccccc1NC(=O)c1cc2ccccc2o/c1=N\O,0,0,-,0,62,0
Cc1csc(NC(=O)C(NS(=O)(=O)c2ccc(Br)s2)c2ccccc2)n1 (configuration not stated),86,0,0,0,0,0
O=C(N/N=C/C(Cl)=C/c1ccc([N+](=O)[O-])cc1)C(=O)Nc1ccc(C(=O)O)cc1,0,0,75.5,0,0,0
Cc1cc(C)c(S(=O)(=O)c2ccccc2C)c(OCCN(C)C)n1,0,0,-,-,-,0
S=c1[nH]c(-c2ccccc2)cn1/N=C/c1cccnc1,79.9,0,0,0,0,0
O=C1CC(=O)c2c1cccc2[N+](=O)[O-],-,0,75,0,0,-
Cc1cccn2c(=O)c3cc(C(=O)NCCc4ccccc4)c(=N)n(CC4CCCO4)c3nc12 (configuration not stated),-,0,-,-,-,181
COc1ccc(C2=Nc3nc(-c4ccccc4)cn3C(c3ccc(OC)cc3)C2)cc1 (configuration not stated),0,0,0,0,0,28
CNC(=O)CSc1nnc(-c2ccco2)n1-c1cccc(OC)c1,0,0,-,-,-,0
Nc1nc(-c2cc(O)ccc2[N+](=O)[O-])cc(-c2ccccc2)c1[N+](=O)[O-],0,0,-,-,-,34
Cc1cccn2c(=O)c3cc(C(=O)NCC4CCCO4)c(=N)n(C4CCCC4)c3nc12 (configuration not stated),-,0,-,-,-,187
CCOC(=O)c1c(C)[nH]c(C(=O)CN2CC(C)OC(C)C2)c1C (configuration not stated),0,0,0,0,0,29
CCOC(=O)C1=C(C)OC(N)=C(C#N)C1c1cccs1 (configuration not stated),0,0,0,0,0,0
CCC[C@H]1CN(c2ccc(Br)cc2)C(=O)[C@@H]1CC(=O)Nc1ccc(OC)cc1,0,-,-,-,-,-
Nc1nc2nc(-c3ccc(Cl)cc3)cc(C(F)(F)F)n2n1,0,0,0,0,76,?
COc1cc(C(=O)Nc2cc(-c3cn4cccnc4n3)ccc2C)cc(OC)c1OC,0,0,0,0,0,0
CCCCn1c(N)c(N(CCOC)C(=O)c2ccc(S(=O)(=O)N3CCC(C)CC3)cc2)c(=O)[nH]c1=O,0,-,-,-,-,0
COc1ccc(F)cc1S(=O)(=O)NCC1CCCO1 (configuration not stated),0,0,-,-,-,0
CCOC(=O)c1c(NC(=S)NC(C)=O)sc(C)c1C,71,0,0,0,0,0
O=C(CCN1C(=O)/C(=C/c2ccccc2)SC1=S)NNC(=O)c1cccnc1,-,0,0,0,0,0
O=C(Cc1ccc(F)cc1)N[C@@H]1c2ccccc2CC[C@@H]1OCc1ccccc1,0,-,-,-,-,-
Cc1ccc(CC(=O)Nc2nncs2)cc1,0,0,0,0,0,0
O=Cc1ccc(OCC(=O)NCC2CCCO2)cc1 (configuration not stated),0,0,-,-,-,0
Cc1nnc2sc(-c3ccc(NC(=O)c4ccc(-c5ccc(Cl)cc5Cl)o4)cc3)nn12,0,-,86.7,-,-,?
CC(C)N1CCc2c(sc(NC(=O)c3ccco3)c2C(N)=O)C1,0,0,-,-,-,101
SMILES,Pemphigus Ab inh,pCIP destab,Hck Nef HTS,Runt-CBFb FRET,Runt-SMMHC FRET,RanGTP-Impb inh
COc1ccc(N2CCN(C3CCCN(Cc4cccc(C(C)=O)c4)C3)CC2)cc1 (configuration not stated),0,0,-,-,-,0
CCOCCCNC(=S)N1CCCN(c2nc3cc(C)cc(C)c3cc2C#N)CC1,0,0,0,0,0,0
Cc1cc(=O)n(Nc2ccccc2)c(O)c1C#N,64,-,-,-,-,-
CCn1c(=N)c(C(=O)NCc2cccnc2)cc2c(=O)n3cccc(C)c3nc21,-,0,-,0,61,-
COc1ccc(N2CC(C(=O)Nc3nnc(SCC(=O)Nc4ccc(NC(C)=O)cc4)s3)CC2=O)cc1 (configuration not stated),85.0,-,-,-,-,-
COC(=O)c1cc(C(=O)c2cc(Cl)ccc2O)coc1=N,0,0,0,0,0,0
CCn1nc(NC(=O)COC)c2cc3cc(C)ccc3nc21,0,0,-,-,-,?
